The text below walks through data of PubChem BioAssay.

As usually defined, the inhibition is the drop in the measured response relative to a control, in per cent.

Assay [1] can be described thus: inhibitors of TNFa-induced NFkB p65 translocation, primary screen, imaging, HUVEC, MLSMR starter and 10KST1 sets (AID 438;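 active = inhibition above 20% together with a positive visual image hit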;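 note: compound added about 3h40 before a 20 min TNFalpha stimulation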;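 for inhibition: signal is the nuclear over cytoplasmic p65 intensity ratio per well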). To be noted: HUVEC TNFa-induced p65 nuclear translocation; cell count: measured here: nuclei count (cytotoxicity indicator), at 2.08 µM; inhibition: at 2 µM, stronger effect = higher value, 0% TNFa-plus-vehicle, 100% no-TNFa wells.
The nature of assay [2]: inhibitors of E-selectin induction by TNFa, primary screen, imaging, HUVEC, immunofluorescence, MLSMR starter and 10KST1 sets (AID 487;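 active = visually confirmed hit in the image check and inhibition above 20%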;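 for inhibition: signal is fraction of cell area covered by stained E-selectin grains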;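 for nuclei count: 100% = median nuclei count of all wells on the same plate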). The settings on record: HUVEC TNFalpha-induced E-selectin immunofluorescence imaging, at 2 µM; inhibition: stronger effect = higher value; nuclei count: measured here: cell number, toxicity.
The nature of assay [3]: DUSP6 inhibitors restoring Erk phosphorylation by chemical complementation, primary imaging in DUSP6-transfected HeLa (AID 609).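 For inhibition: phospho-Erk level distribution per well compared with pooled transfected vehicle control wells.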 The settings on record: HeLa MKP-3 transfected, phospho-Erk imaging KS statistic, at 10 µM, cells stimulated with TPA for 15 min.
Assay [4] deals with Dual specificity protein phosphatase 6 (Homo sapiens) (UniProt Q16828). The description is as above. The settings on record: HeLa MKP-3 transfected, phospho-Erk imaging KS statistic; at 10 µM; stronger effect = higher value; cells stimulated with TPA for 15 min.
Chain of Dual specificity protein phosphatase 6 (Homo sapiens) (Q16828 whole entry, looked up): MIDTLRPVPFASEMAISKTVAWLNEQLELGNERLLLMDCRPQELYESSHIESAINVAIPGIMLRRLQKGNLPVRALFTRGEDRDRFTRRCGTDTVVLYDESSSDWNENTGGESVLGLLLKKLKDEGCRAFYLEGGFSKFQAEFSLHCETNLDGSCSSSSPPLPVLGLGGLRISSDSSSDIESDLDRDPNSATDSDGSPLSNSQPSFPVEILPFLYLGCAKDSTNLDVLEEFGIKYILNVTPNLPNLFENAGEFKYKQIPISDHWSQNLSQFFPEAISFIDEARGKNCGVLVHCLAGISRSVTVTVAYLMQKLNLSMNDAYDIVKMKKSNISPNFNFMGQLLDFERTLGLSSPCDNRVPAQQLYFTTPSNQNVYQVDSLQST
Assay [5] concerns the target Voltage-gated potassium channel subunit beta-2 (Rattus norvegicus) (UniProt P62483). The experiment in a line: KvBeta enzyme negative modulators, primary screen, biochemical, NADPH fluorescence (AID 622;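 active = fluorescence slope higher than the sample average by over 3 SD, cut at about -0.22 in these data, passing the limit was not always enough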;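 note: slope of raw intensity against log time taken from 70 to 1610 s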). The settings on record: recombinant KvBeta, 4-cyanobenzaldehyde reduction, at 10 µM, stronger effect = higher value.
Assay [6] has the same target. The experiment in a line: KvBeta positive modulators, primary screen, biochemical, NADPH fluorescence (AID 623;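 active = NADPH fluorescence slope more negative than the mean of all samples by about 3 SD, 99.7% confidence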;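 note: fluorescence intensity change per second fitted from 20 to 320 s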). To be noted: Recombinant KvBeta, NADPH fluorescence decrease slope, 10 min; at 10 µM; stronger effect = lower value.
Assay [7] deals with Muscarinic acetylcholine receptor M4 (Homo sapiens) (UniProt P08173). The experiment in a line: compounds altering M4/GIRK thallium flux, either direction, primary screen, M4 allosteric agonist project, cell-based, HEK293 M4/GIRK, BTC-AM (AID 625;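 active = fluorescence slope after compound addition differing from the mean of all tested samples at 99.7% confidence, mostly higher but some lower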;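 note: thallium influx through GIRK channels coupled to M4 in HEK293 cells with BTC-AM dye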). The settings on record: at 10 µM, actives lie on both sides. In a few lines:
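Material: M4/GIRK1/GIRK2 stable HEK293 cell line. Medium: pH 7.3 thallium assay buffer. Dosing: single compound concentration, 10 µM final. Schedule: 1 h dye loading, 2 min kinetic read. Measured by: kinetic fluorescence with BTC-AM dye. Read-out: post-addition slope, 15–24 s, of baseline-normalized fluorescence. Benchmarks: carbachol and DMSO controls.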

Assay [8] is described as follows: inhibitors of larval lipid processing in zebrafish, primary screen, whole organism, PED6 fluorescence, gall bladder and intestine (AID 686;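 active = a full or partial loss of lipid-probe fluorescence in the fish gall bladder, intestine or both, judged by eye; inactive = no fluorescence loss, or compound toxic to the fish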;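 note: larvae 5 to 7 days old with five fish per well; signal comes from phospholipase A2 cleavage of quenched PED6 carried via bile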). To be noted: Zebrafish larvae PED6 lipid processing, fluorescence scoring; screened at 20 µM (by protocol). The method in brief: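 System: live zebrafish larvae aged 5-7 days, whole organism; measure: graded gall bladder and intestinal fluorescence inhibition per well; incubation: overnight exposure; reagent: ingested quenched lipid PED6 at 100 nM; signal: By-eye fluorescence microscopy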

Assay [9] can be described thus: inhibitors of Chlamydomonas gravitaxis, primary screen, whole organism, Chlamydomonas reinhardtii, WT vs cilia-less mutant, absorbance, 96-well (AID 463189;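 active = inhibition at or above 50% relative to wild type and mutant plate controls; inactive = inhibition below 50%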;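 note: 0% = wild type cc124 cells in DMSO and 100% = ciliumless bld1 mutant cells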). To be noted: OD600 absorbance, 2 days, at 10 µM, stronger effect = higher value.
Where [10] appears, read: measured here: cell density z-score.
[11] abbreviates: measured here: nuclear c-Myc green intensity z-score.
[12] abbreviates: measured here: nuclear pErk red intensity z-score, stronger effect = higher value.

The source made the active and inactive calls.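 Rule for the calls, unless noted: active = compounds giving at least 50% inhibition in the cell-based MKP-3 phosphatase rescue imaging test; inactive = the rest.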

Chain of Muscarinic acetylcholine receptor M4 (Homo sapiens) (P08173 whole entry, looked up): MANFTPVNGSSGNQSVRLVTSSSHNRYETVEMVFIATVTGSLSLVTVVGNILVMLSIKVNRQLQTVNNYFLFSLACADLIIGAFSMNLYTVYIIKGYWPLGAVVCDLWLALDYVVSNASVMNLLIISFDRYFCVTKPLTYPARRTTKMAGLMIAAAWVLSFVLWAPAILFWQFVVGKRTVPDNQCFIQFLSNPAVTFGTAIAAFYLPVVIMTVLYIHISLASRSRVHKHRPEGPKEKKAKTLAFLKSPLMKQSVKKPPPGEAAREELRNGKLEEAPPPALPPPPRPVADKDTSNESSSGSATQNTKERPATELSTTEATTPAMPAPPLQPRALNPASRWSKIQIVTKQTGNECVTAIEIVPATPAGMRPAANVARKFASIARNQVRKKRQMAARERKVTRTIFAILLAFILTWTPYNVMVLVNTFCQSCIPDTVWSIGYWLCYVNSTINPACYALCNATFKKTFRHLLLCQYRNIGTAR
Chain of Voltage-gated potassium channel subunit beta-2 (Rattus norvegicus) (P62483 whole entry, looked up): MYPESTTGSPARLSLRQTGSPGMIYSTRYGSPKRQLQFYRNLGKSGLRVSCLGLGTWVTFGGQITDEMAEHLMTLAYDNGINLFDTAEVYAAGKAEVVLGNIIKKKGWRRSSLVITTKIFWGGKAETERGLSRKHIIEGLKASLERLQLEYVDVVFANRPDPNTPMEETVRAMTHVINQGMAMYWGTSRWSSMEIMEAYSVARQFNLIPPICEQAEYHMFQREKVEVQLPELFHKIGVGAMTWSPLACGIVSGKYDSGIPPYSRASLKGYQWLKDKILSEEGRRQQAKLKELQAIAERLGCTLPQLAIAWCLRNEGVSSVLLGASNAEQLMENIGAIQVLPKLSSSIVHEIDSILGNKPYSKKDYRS

`CCN(CC)Cc1cc(C(C)=O)ccc1OCC(C)C`: the cell count in [1] was 639. Further, the inhibition was 1.8% (inactive) in assay [1], 3.7% (inactive) in assay [2], -5.62% (inactive) in assay [4] and 29.4% (inactive) in [9]. The molecule further registered a nuclei count in assay [2] of 164%. The z-score in [3] (setting [10]) was -0.466; in assay [3] (setting [11]), 0.382; in [3] (setting [12]), -0.997. The fluorescence slope in assay [5] was -0.462 (inactive); in [7] it was 0.00565 (inactive). Further, in assay [6], the NADPH fluorescence slope is -4.7e-05 (inactive). The molecule was called inactive in assay [8].

`CC1(C)Cc2c(sc3nc(SCC(=O)NCc4ccco4)n(-c4ccccc4)c(=O)c23)CS1`: the cell count in assay [1] was determined as 501. Also, the inhibition is -2.3% (inactive) in [1], -158% (inactive) in assay [2], 1.98% (inactive) in assay [4] and -14.1% (inactive) in assay [9]. Further, the nuclei count in assay [2] is 112%. Further, the z-score in assay [3] (setting [10]) is -1.09; in assay [3] (setting [11]) it was -0.43; in [3] (setting [12]), 0.302. The fluorescence slope is -0.431 (inactive) in assay [5] and 0.00628 (inactive) in assay [7]. In addition, in [6], the NADPH fluorescence slope is -4.8e-05 (inactive). Also, in assay [8], the molecule was called inactive.

As for `CCOCCn1c(SCc2c(F)cccc2Cl)nc2c1c(=O)[nH]c(=O)n2C`, the cell count in assay [1] turned out to be 620. The inhibition is 3.9% (inactive) in [1], -40.4% (inactive) in assay [2], -9.53% (inactive) in assay [4] and -4.7% (inactive) in assay [9]. This molecule also yielded a nuclei count in [2] of 114%. Also, the z-score in [3] (setting [10]) was -0.473; in [3] (setting [11]) it was 0.0694; in assay [3] (setting [12]), 0.197. Also, the fluorescence slope in assay [5] is -0.472 (inactive); in [7], 0.00638 (inactive). In addition, the NADPH fluorescence slope in [6] is -4.5e-05 (inactive). Further, in assay [8], the molecule was classed as inactive.

As to `Cc1ccc(-n2ncc3c(NCCCOC(C)C)ncnc32)c(C)c1`, the cell count in [1] worked out at 586. Further, the inhibition in [1] was -13.1% (inactive); in [2], 45.2% (inactive); in assay [4] it was 1.42% (inactive); in [9], 39% (inactive). The molecule further displayed a nuclei count in assay [2] of 161%. Also, the z-score in assay [3] (setting [10]) is -1.65; in assay [3] (setting [11]), 1.1; in assay [3] (setting [12]), -0.077. The fluorescence slope in assay [5] is -0.408 (inactive); in assay [7], 0.00603 (inactive). Moreover, the NADPH fluorescence slope in assay [6] is -4.3e-05 (inactive). In addition, the result in assay [8] was inactive.

`O=C(NCC(F)(F)F)Nc1nnc(C(F)(F)F)s1`: the cell count in [1] is 731. The inhibition in [1] was 2.9% (inactive); in assay [2], -80.8% (inactive); in [4], 27.5% (inactive); in [9], -1.99% (inactive). In assay [2], the nuclei count was 166%. Further, the z-score is -0.948 in assay [3] (setting [10]), -0.154 in [3] (setting [11]) and 0.77 in [3] (setting [12]). Also, the fluorescence slope in assay [5] was -0.429 (inactive); in assay [7] it was 0.00508 (inactive). In addition, in assay [6], the NADPH fluorescence slope is -5.4e-05 (inactive). For the same molecule, the molecule was called inactive in assay [8].

In the case of `Cc1ccc(CNC(=O)c2cc3c(=O)n4ccccc4nc3n(Cc3ccco3)c2=N)cc1`, the cell count in assay [1] amounted to 620. Also, the inhibition is 2.6% (inactive) in assay [1], 18.3% (inactive) in [2], -2.29% (inactive) in assay [4] and 32.6% (inactive) in [9]. Also, the nuclei count in assay [2] came out at 134%. Further, the z-score was -0.0379 in assay [3] (setting [10]), 0.826 in [3] (setting [11]) and -0.239 in assay [3] (setting [12]). Moreover, the fluorescence slope is -0.456 (inactive) in [5] and 0.00363 (inactive) in assay [7]. For the same molecule, the NADPH fluorescence slope in [6] was -4.8e-05 (inactive). Also, the outcome in assay [8] is “active; weak signal in gallbladder and intestine”.

For `COC(=O)Sc1nc(N2CCOCC2)c2c(c1C#N)CC(C)(C)OC2`, the cell count in assay [1] is 565. Besides, the inhibition is -2% (inactive) in assay [1], -116% (inactive) in [2], 3.42% (inactive) in assay [4] and 24.4% (inactive) in [9]. Further, the nuclei count in assay [2] came out at 132%. In addition, the z-score in assay [3] (setting [10]) is 0.0433; in assay [3] (setting [11]), -0.438; in assay [3] (setting [12]) it was 1.3. For the same molecule, the fluorescence slope in assay [5] was -0.49 (inactive); in assay [7], 0.00476 (inactive). Further, in [6], the NADPH fluorescence slope is -0.000143 (inactive). Further, in assay [8], the molecule was classed as inactive.
